Consider eight compounds from ChEMBL document CHEMBL1145796, “Neuromuscular blocking activity and therapeutic potential of mixed-tetrahydroisoquinolinium halofumarates and halosuccinates in rhesus monkeys” (2003).

Experiment [1] is described as follows: Dose required for 41% suppression of the twitch response at the extensor digitorum in male Rhesus monkey. In kind it is functional. To be noted: Cercopithecidae. In outline:
(§1)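 Adult male rhesus monkeys (8–15 kg) under ketamine (5 mg/kg i.m.) and pentobarbital (2–5 mg/kg iv) induction, then N2O 60%/O2 40%/halothane 0.5–1%, ventilated, core temperature 37–38 °C. Twitch of extensor digitorum was recorded after ≥20 min stable baseline. Sequential iv bolus doses from 0.03 to 6.4 mg/kg. Per-animal ED95 came from log-probability regression of dose vs % block. Other lines give the single dose tested with its % block.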

Experiment [2] can be described thus: Time from injection to 95% recovery of the twitch response at the ED95 dose in male Rhesus monkey. The format is functional, Cercopithecidae. In outline:
(§2)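 Anesthetized, ventilated male rhesus monkeys received sequential iv bolus doses with extensor digitorum twitch recorded. Onset is injection to peak twitch inhibition. Duration is injection to 95% twitch recovery. Values at the ED95 were read from plots of onset or duration vs dose. Means ± SE across animals.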

Experiment [3] is described as follows: Time from injection to peak inhibition of twitch response at the ED95 dose in male Rhesus monkey. The format is functional, Cercopithecidae. In outline: as §2
Experiment [4] in a line: Dose required for 95% suppression of the twitch response at the extensor digitorum in male Rhesus monkey. The format is functional, Cercopithecidae. To be noted: Cercopithecidae; read-out: ED95. In outline: as §1
Experiment [5] in a line: Selectivity index is changes in heart rate(cv dose) to the suppression of twitch response (ED95) in male Rhesus monkey. The format is functional, Cercopithecidae. In outline:
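Same anesthetized male rhesus preparation, with blood pressure, heart rate and EKG recorded alongside twitch during sequential iv doses up to 6.4 mg/kg. Cardiovascular threshold dose is the dose giving ≥10% change in heart rate or mean arterial pressure. Index = mean threshold dose / mean ED95 (extensor digitorum).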

Experiment [6] is described as follows: Time from injection to peak inhibition of twitch response at a dose of 0.2 mg/kg in male Rhesus monkey was evaluated. The format is functional, Cercopithecidae. In outline:
(§3)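 Single iv bolus of 0.2 or 0.4 mg/kg in anesthetized, ventilated male rhesus monkeys, with extensor digitorum twitch recorded. Onset taken from injection to peak twitch inhibition at the given dose. Means ± SE, N = number of animals.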

The nature of experiment [7]: Time from injection to 95% recovery of twitch response at a dose of 0.2 mg/kg in male Rhesus monkey was evaluated.
Experiment [8] is described as follows: Time from injection to peak inhibition of twitch response at a dose of 0.4 mg/kg in male Rhesus monkey was evaluated. The format is functional, Cercopithecidae. The essentials: as §3
A short description of experiment [9]: Time from injection to 95% recovery of twitch response at a dose of 0.4 mg/kg in male Rhesus monkey was evaluated.
Experiment [10] in a line: Dose required for 91% suppression of the twitch response at the extensor digitorum in male Rhesus monkey. In kind it is functional. The following applies: Cercopithecidae. In outline: as §1
Experiment [11] can be described thus: Dose required for 93% suppression of the twitch response at the extensor digitorum in male Rhesus monkey. In kind it is functional. To be noted: Cercopithecidae. In outline:
as §1

The nature of experiment [12]: Dose required for 100% suppression of the twitch response at the extensor digitorum in male Rhesus monkey. In kind it is functional. To be noted: Cercopithecidae. In outline: as §1
The nature of experiment [13]: Dose required for 80% suppression of the twitch response at the extensor digitorum in male Rhesus monkey. In kind it is functional. The following applies: Cercopithecidae. In outline:
as §1

Each structure is given as a SMILES string.

`COc1cc2c(cc1OC)[C@H](c1cc(OC)c(OC)c(OC)c1)[N@@+](C)(CCCOC(=O)/C(Cl)=C/C(=O)OCCC[N@+]1(C)CCc3cc(OC)c(OC)c(OC)c3[C@H]1Cc1cc(OC)c(OC)c(OC)c1)CC2.COc1cc2c(cc1OC)[C@H](c1cc(OC)c(OC)c(OC)c1)[N@@+](C)(CCCOC(=O)/C=C(\Cl)C(=O)OCCC[N@+]1(C)CCc3cc(OC)c(OC)c(OC)c3[C@H]1Cc1cc(OC)c(OC)c(OC)c1)CC2.[Cl-].[Cl-].[Cl-].[Cl-]` registered an ED95 in experiment [1] of 0.05 mg/kg. The same compound returned a Duration in experiment [2] of 6.5 min. This compound also came in with an Onset in [3] of 145 s.
As to `COc1cc2c(cc1OC)[C@@H](c1cc(OC)c(OC)c(OC)c1)[N@+](C)(CCCOC(=O)CCCCCCC(=O)OCCC[N@+]1(C)CCc3cc(OC)c(OC)cc3[C@H]1Cc1cc(OC)c(OC)c(OC)c1)CC2.[Cl-].[Cl-]`, the ED95 in experiment [4] was determined as 0.103 mg/kg. In experiment [5], this compound displayed a Selectivity index of 47. For the same compound, the values for the Onset in [6], in [8] and in [3] were 50 s, 25 s and 75 s, respectively. Also, the Duration in [2] was 8.6 min; in [7] it was 14.6 min; in experiment [9] it was 16.9 min.
Turning to `COc1cc2c(cc1OC)[C@H](c1cc(OC)c(OC)c(OC)c1)[N@@+](C)(CCCOC(=O)/C=C(\Cl)C(=O)OCCC[N@+]1(C)CCc3cc(OC)c(OC)c(OC)c3[C@H]1Cc1cc(OC)c(OC)c(OC)c1)CC2.[Cl-].[Cl-]`, the ED95 in experiment [10] turned out to be 0.05 mg/kg. Moreover, the Duration in experiment [2] came out at 13.3 min. The same compound gave an Onset in experiment [3] of 160 s.
As to `COc1cc(C2c3c(cc(OC)c(OC)c3OC)CC[N@@+]2(C)CCCOC(=O)/C(Cl)=C/C(=O)OCCC[N@+]2(C)CCc3cc(OC)c(OC)c(OC)c3[C@H]2c2cc(OC)c(OC)c(OC)c2)cc(OC)c1OC.[Cl-].[Cl-]` (stereo partly specified), the Selectivity index in experiment [5] was 1. The compound further displayed a Duration in experiment [2] of 3.6 min. The ED95 in experiment [11] came to 2 mg/kg. In experiment [3], the Onset is listed as 45 s.
For the compound `COc1cc2c(cc1OC)[C@H](c1cc(OC)c(OC)c(OC)c1)[N@@+](C)(CCCOC(=O)C[C@H](F)C(=O)OCCC[N@+]1(C)CCc3cc(OC)c(OC)cc3[C@H]1Cc1cc(OC)c(OC)c(OC)c1)CC2.[Cl-].[Cl-]`, the ED95 in [12] came to 0.05 mg/kg. The Duration in [2] worked out at 35 min. The same compound came in with an Onset in experiment [3] of 80 s.
For the compound `COc1cc2c(cc1OC)[C@H](c1cc(OC)c(OC)c(OC)c1)[N@@+](C)(CCCOC(=O)CC(F)(F)C(=O)OCCC[N@+]1(C)CCc3cc(OC)c(OC)cc3[C@H]1Cc1cc(OC)c(OC)c(OC)c1)CC2.[Cl-].[Cl-]`, in [4], the ED95 is 0.056 mg/kg. This compound had a Selectivity index in experiment [5] of 96. Besides, the Onset is listed as 37 s in experiment [6], 22 s in [8] and 78 s in experiment [3]. Further, the values for the Duration in experiment [2], in experiment [7] and in [9] were 7.3 min, 10.3 min and 13 min, respectively.
For the compound `COc1cc2c(cc1OC)[C@H](c1cc(OC)c(OC)c(OC)c1)[N@@+](C)(CCCOC(=O)CCCCCC(=O)OCCC[N@+]1(C)CCc3cc(OC)c(OC)cc3[C@H]1Cc1cc(OC)c(OC)c(OC)c1)CC2.[Cl-].[Cl-]`, in [13], the ED95 came out at 0.2 mg/kg. The Duration in experiment [2] was 7.1 min. For the same compound, the Onset in [3] worked out at 40 s.
`COc1cc2c(cc1OC)C(Cc1cc(OC)c(OC)c(OC)c1)[N@+](C)(CCCOC(=O)/C(Cl)=C/C(=O)OCCC[N@+]1(C)CCc3cc(OC)c(OC)cc3[C@H]1Cc1cc(OC)c(OC)c(OC)c1)CC2.[Cl-].[Cl-]` (stereo partly specified): the ED95 in experiment [4] is 0.079 mg/kg. Also, in experiment [5], the Selectivity index was found to be 20. Also, in [2], the Duration is listed as 7.1 min. Also, the Onset in experiment [3] turned out to be 96 s.
